# Source: ChEMBL document CHEMBL1641566, “N-(Pyridin-3-yl)benzamides as selective inhibitors of human aldosterone synthase (CYP11B2)” (Bioorg Med Chem Lett, 2011)
# pIC50: −log10 of the molar value.
# Key:
# [1] = target: T1, Cytochrome P450 11B1, mitochondrial (Homo sapiens, UniProt P15538); assay: Inhibition of human steroid-11beta-hydroxylase expressed in chinese hamster V79 cells using 11-deoxycorticosterone as substrate; format: cell-based
# T1 sequence (P15538 whole entry): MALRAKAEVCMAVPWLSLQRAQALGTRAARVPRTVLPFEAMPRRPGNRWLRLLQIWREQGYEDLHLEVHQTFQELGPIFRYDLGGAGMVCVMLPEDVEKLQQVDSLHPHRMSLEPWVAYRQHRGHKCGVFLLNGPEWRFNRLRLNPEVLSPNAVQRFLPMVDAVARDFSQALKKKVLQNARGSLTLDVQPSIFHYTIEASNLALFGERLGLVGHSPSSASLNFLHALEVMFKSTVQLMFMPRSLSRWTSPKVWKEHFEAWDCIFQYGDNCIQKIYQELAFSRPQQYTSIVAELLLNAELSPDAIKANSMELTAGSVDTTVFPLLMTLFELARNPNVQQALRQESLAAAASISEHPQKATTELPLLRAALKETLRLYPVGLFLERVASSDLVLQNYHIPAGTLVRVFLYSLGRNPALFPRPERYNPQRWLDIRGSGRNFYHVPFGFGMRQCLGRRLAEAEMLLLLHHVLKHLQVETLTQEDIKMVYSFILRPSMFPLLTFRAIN
# Homo sapiens = organism: Homo sapiens; assay: Selectivity ratio of IC50 for human steroid-11beta-hydroxylase to IC50 for human aldosterone synthase
# CYP19 (aromatase) = target: T2, CYP19 (aromatase) (Homo sapiens, UniProt P11511); assay: Inhibition of human placental CYP19 at 500 nM using androstenedione as substrate; conditions: human placental CYP19, probe androstenedione
# T2 sequence (P11511 whole entry): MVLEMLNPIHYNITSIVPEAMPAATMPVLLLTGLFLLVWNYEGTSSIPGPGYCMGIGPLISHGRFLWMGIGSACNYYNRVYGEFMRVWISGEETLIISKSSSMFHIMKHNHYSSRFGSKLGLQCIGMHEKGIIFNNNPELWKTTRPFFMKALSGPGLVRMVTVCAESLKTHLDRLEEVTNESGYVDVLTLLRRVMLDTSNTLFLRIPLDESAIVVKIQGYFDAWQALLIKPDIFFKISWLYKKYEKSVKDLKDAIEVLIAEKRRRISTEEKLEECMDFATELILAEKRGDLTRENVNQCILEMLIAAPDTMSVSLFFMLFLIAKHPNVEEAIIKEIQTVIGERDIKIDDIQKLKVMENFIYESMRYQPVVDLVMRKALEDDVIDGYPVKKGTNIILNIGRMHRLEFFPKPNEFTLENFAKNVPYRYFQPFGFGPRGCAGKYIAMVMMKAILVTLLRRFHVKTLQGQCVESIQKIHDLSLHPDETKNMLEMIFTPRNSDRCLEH
# Procedure, shortened: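 Human placental CYP19 as enzyme source; substrate androstenedione at 500 nM.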
# [2] = target: T3, Cytochrome P450 11B2, mitochondrial (Homo sapiens, UniProt P19099); assay: Inhibition of human aldosterone synthase expressed in chinese hamster V79 cells using 11-deoxycorticosterone as substrate; format: cell-based
# T3 sequence (P19099 whole entry): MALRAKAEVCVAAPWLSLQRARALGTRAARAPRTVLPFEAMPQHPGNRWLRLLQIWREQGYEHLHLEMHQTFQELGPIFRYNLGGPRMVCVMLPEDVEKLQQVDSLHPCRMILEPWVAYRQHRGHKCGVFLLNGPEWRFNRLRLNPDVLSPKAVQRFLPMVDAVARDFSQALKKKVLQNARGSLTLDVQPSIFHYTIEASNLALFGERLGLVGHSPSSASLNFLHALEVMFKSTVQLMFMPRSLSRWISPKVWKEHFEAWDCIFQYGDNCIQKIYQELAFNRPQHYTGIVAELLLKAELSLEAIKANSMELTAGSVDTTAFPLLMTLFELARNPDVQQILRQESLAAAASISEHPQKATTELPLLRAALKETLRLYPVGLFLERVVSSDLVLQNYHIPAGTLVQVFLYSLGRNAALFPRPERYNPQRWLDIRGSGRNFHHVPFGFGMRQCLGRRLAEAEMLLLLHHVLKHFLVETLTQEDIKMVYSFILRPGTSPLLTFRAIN
# [3] = target: T3, Cytochrome P450 11B2, mitochondrial; assay: Inhibition of human aldosterone synthase expressed in chinese hamster V79 cells at 500 nM using 11-deoxycorticosterone as substrate; conditions: read-out: INH
# [4] = target: T4, CYP17 (steroid 17-alpha-hydroxylase/17,20 lyase) (Homo sapiens, UniProt P05093); assay: Inhibition of human CYP17 expressed in Escherichia coli at 2000 nM using progesterone as substrate; conditions: probe progesterone
# T4 sequence (P05093 whole entry): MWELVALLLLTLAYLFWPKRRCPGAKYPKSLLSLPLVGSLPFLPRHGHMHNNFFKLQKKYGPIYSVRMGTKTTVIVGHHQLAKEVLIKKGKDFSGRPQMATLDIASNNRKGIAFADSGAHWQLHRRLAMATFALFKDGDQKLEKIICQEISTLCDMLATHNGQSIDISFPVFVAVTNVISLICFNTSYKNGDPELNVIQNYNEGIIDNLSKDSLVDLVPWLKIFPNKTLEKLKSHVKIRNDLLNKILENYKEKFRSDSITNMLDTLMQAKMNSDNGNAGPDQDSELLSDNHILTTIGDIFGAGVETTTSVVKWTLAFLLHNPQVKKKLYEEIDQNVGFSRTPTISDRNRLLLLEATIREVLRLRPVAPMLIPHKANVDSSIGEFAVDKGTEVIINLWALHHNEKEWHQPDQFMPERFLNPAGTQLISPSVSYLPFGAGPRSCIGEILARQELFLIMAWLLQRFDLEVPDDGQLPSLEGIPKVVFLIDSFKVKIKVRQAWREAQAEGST
# Procedure, shortened: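 50,000 g sediment of homogenate from E. coli recombinantly expressing human CYP17; substrate progesterone at 25 µM; inhibitor tested at 2.0 µM.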
# [5] = target: T5, CYP11B1 (steroid-11beta-hydroxylase) (Homo sapiens, UniProt P15538); assay: Inhibition of human steroid-11beta-hydroxylase expressed in chinese hamster V79 cells at 500 nM using 11-deoxycorticosterone as substrate
# T5 sequence (P15538 whole entry): T1 sequence (P15538 whole entry)
SMILES,pIC50 [1],Ratio IC50 (Homo sapiens),inhibition at 0.5 µM (CYP19 (aromatase)) [%],pIC50 [2],inhibition at 0.5 µM [3] [%],inhibition at 2 µM [4] [%],inhibition at 0.5 µM ([5]; probe 11-deoxycorticosterone) [%],inhibition at 0.5 µM ([5]; v79) [%]
O=C(Nc1cccnc1)c1ccc(F)c(F)c1,5.23,111,0.5,7.27,83,1,6,
O=C(Nc1cccnc1)c1ccc(Br)cc1,4.78,161,0.1,6.98,64,4.3,,0
COc1ccc(C(=O)Nc2cccnc2)cc1OC,,,,,2,,0.1,
O=C(Nc1cccnc1)c1ccc(-c2ccccc2)cc1,,,,,6,,0,
O=C(Nc1cccnc1)c1ccccc1,,,,,30,,2,
O=C(Nc1cccnc1)c1cncc(Br)c1,,,,,29,,0.4,
O=C(Nc1cccnc1)c1cccc(Cl)c1,,,,,26,,0,
O=C(Nc1cccnc1)c1cc(F)c(F)cc1F,4.79,97,0,6.78,70,0.6,2,
O=C1CCc2cc(-c3cncc4ccccc34)ccc2N1,,,,,,,91,
O=C(Nc1cccnc1)c1ccc(OC(F)(F)F)cc1,,,,,3,,3,
O=C(Nc1cccnc1)c1cccnc1,,,,,8,,3,
O=C(Nc1cccnc1)c1ccc(F)cc1,4.84,174,1.1,7.09,86,0.3,7,
O=C(Nc1cccnc1)c1ccc(Cl)cc1,4.99,157,0,7.19,88,1.3,5,
O=C(Nc1cccnc1)c1ccc(C(F)(F)F)cc1,,,,,1,,1,
O=C(Nc1cccnc1)c1cccc(Cl)c1Cl,,,,,51,,4,
CC(C)(C(=O)c1cccnc1)c1cccnc1 [METYRAPONE],,,0,,79,0,94,
N#Cc1ccc(C(=O)Nc2cccnc2)cc1,5.12,96,0.2,7.11,81,0.2,,9
O=C(Nc1cccnc1)c1ccccc1F,,,,,34,,1,
O=C(Nc1cccnc1)c1ccncc1,,,,,39,,4,
O=C(Nc1cccnc1)c1ccc([N+](=O)[O-])cc1,4.61,171,0,6.84,64,1,0,
Cc1ccc(C(=O)Nc2cccnc2)cc1,,,,,25,,0,
COc1ccc(C(=O)Nc2cccnc2)cc1,,,,,19,,0,
